Results of several laboratories.
Lines come from different studies, so protocols differ.

| Compound | cell line | test | conditions | measurement | result |
| --- | --- | --- | --- | --- | --- |
| Cc1c2cnccc2c(C)c2c1c1ccccc1n2CCCCCCNCc1ccccc1 | MDA-MB-468 | cell growth or viability, MTT |  | IC50 | 720 nM |
| CC(C)[C@@H]1NC(=O)[C@H](C)OC(=O)[C@@H](C(C)C)NC(=O)[C@@H](C(C)C)OC(=O)[C@H](C(C)C)NC(=O)[C@H](C)OC(=O)[C@@H](C(C)C)NC(=O)[C@@H](C(C)C)OC(=O)[C@H](C(C)C)NC(=O)[C@H](C)OC(=O)[C@@H](C(C)C)NC(=O)[C@@H](C(C)C)OC1=O | C6 | cell growth or viability, SRB |  | IC50 | 24 nM |
| COc1ccc2c(c1)c(C(=O)C(=O)NCCc1c[nH]c3ccccc13)cn2Cc1ccc(Cl)cc1 | C4-2 | cell growth or viability, MTT |  | IC50 | > 100000 nM |
| c1ccc2c(NCCCCCCNc3c4ccccc4nc4ccccc34)c3ccccc3nc2c1 | MDA-MB-468 | cell growth or viability, MTT |  | IC50 | 96 nM |
| O=C(O)C(Cl)Cl | BCPAP | cell growth or viability, MTT | 72 h | IC50 | > 50000 nM |
| c1ccc([C@@H]2C[C@H]2NC2CCNCC2)cc1 | MV4-11 | cell growth or viability, resazurin | 96 h | EC50 | 0.48 nM |
| O=C(NCCc1c[nH]c2ccccc12)C(=O)c1cn(Cc2ccc(Cl)cc2)c2ccc(F)cc12 | C4-2 | cell growth or viability, MTT |  | IC50 | > 100000 nM |
| Cn1cncc1[C@@](N)(c1ccc(Cl)cc1)c1ccc2c(c1)c(-c1cccc(Cl)c1)cc(=O)n2C | HN-6 | cell growth or viability | 72 h | IC50 | 2270 nM |
| COc1cccc2c1C(=O)c1c(O)c3c(c(O)c1C2=O)C[C@@](O)(C(=O)CO)C[C@@H]3O[C@H]1C[C@H](N)[C@H](O)[C@H](C)O1 | C6 | cell growth or viability, SRB | 72 h | IC50 | 500 nM |
| CCn1cc(C(=O)C(=O)NCCc2c[nH]c3ccccc23)c2ccccc21 | C4-2 | cell growth or viability, MTT |  | IC50 | > 100000 nM |
| COc1cc(O)c2c(=O)c(OC)c(-c3ccc(O)cc3)oc2c1 | RBL-2H3 | degranulation, inhibitor |  | IC50 | 80400 nM |
